Measurements gathered from unrelated publications.
Each line is one published result; the experiments were not run side by side.
Target: Aurora kinase B (AURKB, Homo sapiens, UniProt Q96GD4)

Compound | test | conditions | measurement | result
Cc1nn(CC(F)(F)F)cc1Nc1ncc(C2CC2)c(NCCCNC(=O)C2CCC2)n1 | enzyme activity, inhibitor, radiometric | 1 µM | remaining activity | 102%
CS(=O)(=O)Nc1cccc(-c2csc(NC(=O)CSc3nc4nccnc4c(=O)n3CCc3ccccc3)n2)c1 | enzyme activity, inhibitor | 10 µM | inhibition | -11%
C[C@H](c1cccc(C#N)c1)n1cc(Cl)cc(C(N)=O)c1=N | cell-free assay, competition with immobilised ligand | 1 µM | remaining binding | 100%
Cc1cc(Nc2cc3ncccc3c(N[C@@H]3C[C@H]4CC[C@@H](C3)N4CCC#N)n2)n[nH]1 | enzyme activity, inhibitor | 1 µM | inhibition | 80%
CN1CC(Oc2cnc(C#N)cc2-c2ccn3nc(NC(=O)C4CC4)cc3c2)C1 | enzyme activity, inhibitor | 1 µM | inhibition | 1%
O=C(Nc1cccc(Nc2ncc(Br)c(NCCc3cnc[nH]3)n2)c1)N1CCCC1 | enzyme activity, inhibitor, radiometric | 1 µM | remaining activity | 2%
C#Cc1cccc(Nc2ncnc3cc(OCCOC)c(OCCOC)cc23)c1 | enzyme activity, inhibitor | 0.5 µM | activity vs control | 74.7%
Brc1cnc(Nc2cccc(CN3CCOCC3)c2)nc1NCCc1c[nH]cn1 | enzyme activity, inhibitor, radiometric | 1 µM | remaining activity | 1%
CCN(CC)CCNC(=O)c1c(C)[nH]c(/C=C2\C(=O)Nc3ccc(F)cc32)c1C | cell-free assay | 0.5 µM | remaining signal | 48.7%
Cc1ccc(NC(=O)c2ccc(C)c(C(F)(F)F)c2)cc1C#Cc1nn(C2CCC(O)CC2)c2ncnc(N)c12 (centres unmarked) | cell-free assay, inhibitor | 10 µM | remaining signal | 475%
CC(=O)c1c(NS(C)(=O)=O)c2cc(-c3ccc(Cl)cc3)c(-c3ccc(Cl)cc3Cl)nc2n(C)c1=O | cell-free assay, competition with immobilised ligand | 1 µM | remaining binding | 100%
O=C(NCCCNc1nc(Nc2cccc(NC(=O)N3CCCC3)c2)ncc1C1CC1)C1CCC1 | enzyme activity, inhibitor, radiometric | 1 µM | remaining activity | 11%
CCc1ccccc1C(=O)Nc1n[nH]c2c(C)c(F)c(C3C(C#N)=C(C)N(C)C(C)=C3C#N)cc12 | cell-free assay, competition with immobilised ligand | 1 µM | remaining binding | 88%
C=CC(=O)Nc1cc(Nc2nccc(Nc3cc(Cl)c(F)cc3C(C)(C)O)n2)c(OC)cc1N1CC[C@@H](N(C)C)C1 | enzyme activity, inhibitor | 1 µM | inhibition | 10%
c1ccc(N2CCN(Cc3nc4ccccc4[nH]3)CC2)nc1 | cell-free assay, competition with immobilised ligand | 1 µM | remaining binding | 18%
O=C1c2ccccc2-c2n[nH]c3cccc1c23 | enzyme activity, inhibitor | 0.5 µM | activity vs control | 14.9%
CN(C(=O)c1ccccc1)c1cc(N(C)c2ccc3c(c2)CCc2ccc(C(=O)NCCN4CCOCC4)cc2C3=O)ccc1F | cell-free assay, competition with immobilised ligand | 1 µM | remaining binding | 100%
CN(C)C1CCN(CC#Cc2nn(C3CCCC3)c3nc(NCc4ccccc4)ncc23)C1 (centres unmarked) | enzyme activity, inhibitor, FRET | 0.1 µM | inhibition | 8%
Cc1nc(N2CC[C@@H](O)C2)ncc1-c1cc(C(F)(F)F)cc2[nH]ncc12 | cell-free assay, competition with immobilised ligand | 1 µM | remaining binding | 100%
COc1cc2nccc(Oc3ccc(NC(=O)c4c5n(n(-c6ccc(F)cc6)c4=O)CCCC5)cc3)c2cc1OC | enzyme activity, inhibitor | 0.1 µM | inhibition | 60%
